Compounds with a hit are over-represented: about 6.7% of the library has one in this group of screens.
T cruzi repl – inhibitors of intracellular T. cruzi growth, primary screen, luminescence, NIH3T3 host cells | T. cruzi beta-gal in NIH3T3, 90 h | inhibition, % (test concentration not listed) | 300,000 tested, 1.4% active;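 active means mean inhibition across valid replicates above about 55%, limit read from the data; inconclusive means mean below that limit but half or more replicates reach it; inactive means mean below it, under half of replicates reach it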;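 further: signal also drops with host cell toxicity which is not excluded here; higher percent means less beta-gal luminescence so fewer parasites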
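System: mouse NIH/3T3 fibroblasts infected with β-gal-expressing T. cruzi Tulahuen C4 / Input: NIH/3T3 cells, 5,000 per well / Buffer or medium: Low-serum DMEM with 2% FBS / Probe or stimulus: 5000 reporter trypomastigotes per well / Schedule: ≥90 h infection period, 3 h prior cell attachment / Measured by: GalScreen luminescence, 60 min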
CHOP inhibitor – inhibitors of CHOP promoter induction, primary screen, cell-based, unfolded protein response, luciferase reporter. CHO-K1 CHOP-promoter luciferase, tunicamycin-induced, 15-18 h. 220,000 tested, 3.8% active. inhibition, % at 10 µM;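 active means compounds that reduced the stress-induced luciferase reporter signal by more than about 70% of percent inhibition, limit read from the data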
PREPL inhibitor – PREPL enzyme inhibitors, primary screen, biochemical, fluorescence polarization; Prolyl endopeptidase-like (Homo sapiens), Q4J6C6; recombinant PREPL, fluorescence polarization activity-based probe; inhibition, % at 5.96 µM; 320,000 tested, 0.68% active; AID 2751, 2010; in the data active means inhibition above about 43%
Target sequence (Q4J6C6 whole entry, looked up): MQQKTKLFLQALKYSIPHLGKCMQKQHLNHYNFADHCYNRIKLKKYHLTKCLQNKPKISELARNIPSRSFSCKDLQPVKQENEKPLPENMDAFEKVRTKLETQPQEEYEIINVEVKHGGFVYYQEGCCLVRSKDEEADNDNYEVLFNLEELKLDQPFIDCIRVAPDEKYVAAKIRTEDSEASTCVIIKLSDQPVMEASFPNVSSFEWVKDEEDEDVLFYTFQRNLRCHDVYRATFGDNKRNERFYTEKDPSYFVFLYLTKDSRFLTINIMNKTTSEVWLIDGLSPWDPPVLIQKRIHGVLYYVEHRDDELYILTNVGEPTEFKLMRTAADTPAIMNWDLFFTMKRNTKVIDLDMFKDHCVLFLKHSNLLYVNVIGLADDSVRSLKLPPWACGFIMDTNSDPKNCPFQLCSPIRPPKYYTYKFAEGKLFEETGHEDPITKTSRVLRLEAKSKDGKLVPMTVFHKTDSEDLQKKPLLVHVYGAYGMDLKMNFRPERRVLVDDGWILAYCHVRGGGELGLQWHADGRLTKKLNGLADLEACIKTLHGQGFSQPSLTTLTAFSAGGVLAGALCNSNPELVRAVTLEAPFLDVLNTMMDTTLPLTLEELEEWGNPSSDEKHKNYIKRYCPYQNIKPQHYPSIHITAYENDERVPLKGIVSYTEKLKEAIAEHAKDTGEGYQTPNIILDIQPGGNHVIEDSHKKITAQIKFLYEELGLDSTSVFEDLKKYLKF
NR3A LBD binder – binders of NR3A ligand-binding domain, primary screen, biophysical, differential scanning fluorimetry, uHTS | 340,000 tested, 2.5% active | NR3A LBD differential scanning fluorimetry, Tm shift; 0% = protein alone, 100% = glycine-bound protein | Glutamate receptor ionotropic, NMDA 3A (GRIN3A) ligand-binding domain | AID 1259313, 2017 | Tm shift relative to glycine control, % at 25 µM;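 active means melting temperature shift of at least 10% of the positive control shift, at one fixed dose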
Beta cell apopt – inhibitors of cytokine-induced beta cell apoptosis, primary screen, luminescence; 300,000 tested, 0.8% active; INS-1E cytokine-induced death, ATP luminescence, 48 h; percent of positive-control rescue, neutral wells zero; protection from apoptosis, % (concentration not given with the values); AID 435005, 2010;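 active means Every replicate reaches about 75%, or at least half do and their mean reaches it too, limit read from the data; inconclusive means At least half of replicates reach the limit but their mean does not; inactive means Under half of replicates reach the limit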;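 further: higher means more ATP so stronger rescue from cytokine killing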
CSC inhib – cancer stem cell viability inhibitors, primary screen, luminescence; 300,000 tested, 1.1% active; cancer stem cell-like cells viability; AID 2717, 2010; inhibition, % at 7.5 µM; in the data active means inhibition above about 75%; inconclusive means no clear call, values can overlap the other calls; tested in HMLE shEcad cells
Each line names hits and unclear results; the compound was inactive in the other large screens.

O=[N+]([O-])c1cnc(Nc2ccccc2)nc1Nc1ccccc1	none (no result: CHOP inhibitor)
CCOC(=O)c1c(N/N=C/c2ccncc2)n[nH]c1C	none
O=C(COC(=O)c1n[nH]c(=O)c2ccccc12)NC1CCCCC1	none (no result: T cruzi repl, CHOP inhibitor, CSC inhib)
O=C(/C=C/Sc1ccccc1)c1ccc(Cl)cc1	CSC inhib 102.2 (no result: NR3A LBD binder)
CCOC(=O)c1c(S(=O)(=O)Nc2ccc(C)cn2)c(C)n(C)c1C	none (no result: CHOP inhibitor)
CC1CCCN(C(=O)CCNS(=O)(=O)c2ccc3c(c2)c(=O)n(C)c(=O)n3C)C1 (configuration not stated)	none (no result: CHOP inhibitor)
COc1c(C)cc(Br)cc1C(=O)Nc1ccc(Cc2ccncc2)cc1	T cruzi repl 61
CCCCOc1ccc(C(=O)NCCOc2cccc(OC)c2)cc1	none (no result: CHOP inhibitor)
CN(C(=O)COC(=O)c1cc(=O)[nH]c2ccccc12)c1ccccc1	none (no result: T cruzi repl, CHOP inhibitor)
O=C(Nc1ccc(NC(=O)c2cc3ccccc3o2)cc1)c1ccc2c(c1)OCCO2	CHOP inhibitor 72.4, NR3A LBD binder 21.4
CCCCOC1(c2ccccc2)OC(=O)c2ccccc21 (configuration not stated)	CHOP inhibitor 81
COC(=O)C1Cc2c([nH]c3ccccc23)CN1 (configuration not stated)	none (no result: CSC inhib)
C/C(=N\Nc1ccccc1)c1cccc(N)c1	none (no result: CHOP inhibitor, PREPL inhibitor)
COc1ccc(C(=O)Nc2ccc(Cl)c(S(=O)(=O)Nc3ccccc3OC)c2)cc1	none
CCCC(c1nnnn1C(C)(C)CC)N(Cc1ccco1)Cc1cc2ccc(OC)cc2[nH]c1=O (configuration not stated)	CHOP inhibitor 91 (no result: PREPL inhibitor, Beta cell apopt, CSC inhib)
O=C(COC(=O)c1ccccc1O)Nc1ccc(OC(F)F)cc1	CHOP inhibitor 72
Cc1ccc(/C=C/C(=O)Nc2sc3c(c2C#N)CCCC3)o1	none
O=C(Nc1ccc(F)cc1F)Nc1sccc1-c1nc2ccccc2s1	NR3A LBD binder 21.0
O=C(COC(=O)c1cccc(OC(F)F)c1)Nc1cccc(S(=O)(=O)N2CCCC2)c1	none (no result: T cruzi repl, CHOP inhibitor)
CC/C(=N\NC(=O)c1ccc2c(c1)OCO2)C12CC3CC(CC(C3)C1)C2	CHOP inhibitor 77
CCOC(=O)COc1ccc(Br)cc1/C=C1\SC(N)=NC1=O	none (no result: CHOP inhibitor)
COc1cccc(CC2(CO)CCCN(Cc3ccccc3Cl)C2)c1 (configuration not stated)	none (no result: CHOP inhibitor)
COc1ccccc1NC1CCCCC1NS(=O)(=O)c1ccccc1 (configuration not stated)	none (no result: CHOP inhibitor)
COc1ccc(/C=N/NC(N)=S)cc1	none
Cc1c(O)ccc(/C=N/Nc2ncccc2[N+](=O)[O-])c1O	none (no result: CHOP inhibitor)
O=C(O)c1cc2nc3c(c(C(F)(F)F)n2n1)CCc1ccccc1-3	NR3A LBD binder 11.0
CCC(=O)N(C)/C=C1\Sc2ccccc2C1=O	none (no result: CHOP inhibitor)
COc1ccc(N2CCN(S(=O)(=O)c3c(C)n(C)c(=O)n(C)c3=O)CC2)cc1	NR3A LBD binder 11 (no result: CHOP inhibitor)
Cc1ccc2oc(=O)c3cnn(CC(=O)Nc4cc(-c5cccc(F)c5)no4)c3c2c1	CHOP inhibitor 96
CC(C)Cc1cc(C(=O)Nc2ccc3c(c2)OCO3)no1	CSC inhib 122
CCOC(=O)c1cc2sccc2n1CC(=O)O	none
O=C1NC(=O)/C(=C\c2ccc(Br)o2)S1	T cruzi repl 68.6 (no result: CHOP inhibitor)
Cc1cc(C)c(OCCCCNCc2ccccc2)c(Cl)c1	CHOP inhibitor 75
Cc1ccc([N+](=O)[O-])c2cccnc12	none
COc1ccc(NCc2ccc(OC)c(Cn3ccnc3)c2)c(OC)c1	T cruzi repl 55.7 (no result: CHOP inhibitor)
CCN1/C(=C/C=C/c2sc3ccccc3[n+]2CC)Sc2ccccc21	Beta cell apopt 101, CSC inhib 79 (no result: CHOP inhibitor)
Cc1ccc(C2CC(=O)NC(SCc3ccccc3)=C2C#N)cc1 (configuration not stated)	none (no result: CSC inhib)
O=C(Nc1ccncc1)Nc1ccc(Cl)cc1	NR3A LBD binder 26.1 (no result: CHOP inhibitor)
COc1ccc(CN2C=C3C(=O)C(C)(OC(=O)CCc4ccccc4)C(=O)C=C3C=C2c2ccc(C#N)cc2)cc1 (configuration not stated)	none
O=C(O)CCCN1C(=O)C(=O)/C(=C(/O)c2ccccc2)C1/C=C/c1ccccc1 (configuration not stated)	none
Cc1nn(C)cc1/C=N/NC(=S)Nc1ccc(Cl)cc1Cl	NR3A LBD binder 18.0
Cc1cc(NC(=O)c2cc3ccccc3o2)ccc1NC(=O)c1ccccc1	NR3A LBD binder 16.2 (no result: CHOP inhibitor)

High-throughput results: PubChem, several laboratories
